Activity calls are given as the source filed them. No cut-off for these calls is given here.
How the values were obtained:
[1] = species: Rattus norvegicus; experiment: Positive allosteric modulation of AMPA receptor in rat embryonic hippocampal neurons assessed as concentration required to double glutamate-induced steady-state current by patch clamp electrophysiology assay; settings: Hippocampus
[2] = species: Rattus norvegicus; experiment: Positive allosteric modulation of AMPA receptor in rat hippocampal slices assessed as increase of fEPSP-induced current amplitude at 3 uM; format: tissue-based; settings: Hippocampus
Procedure, shortened: (§1)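 Field recordings in in vitro hippocampal slices. Result is the percent rise in fEPSP amplitude, measured at the stated compound concentration.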

[3] = Displacement of [3H]-AMPAKINE from AMPA receptor in rat forebrain cell membranes; parameters: species or system Membrane
[4] = species: Rattus norvegicus; experiment: Positive allosteric modulation of AMPA receptor in rat hippocampal slices assessed as increase of fEPSP-induced current amplitude at 10 uM; format: tissue-based; settings: Hippocampus; procedure, shortened: as §1
[5] = species: Rattus norvegicus; experiment: Positive allosteric modulation of AMPA receptor in rat hippocampal slices assessed as increase of fEPSP-induced current amplitude at 30 uM; format: tissue-based; settings: Hippocampus; procedure, shortened: as §1
[6] = species: Rattus norvegicus; experiment: Ratio of compound to CX614 for AMPA receptor in rat embryonic hippocampal neurons assessed as concentration required to double glutamate-induced steady-state current; settings: Hippocampus
[7] = species: Rattus norvegicus; experiment: Positive allosteric modulation of AMPA receptor in rat hippocampal slices assessed as increase of fEPSP-induced current amplitude at 0.3 uM; format: tissue-based; settings: Hippocampus; procedure, shortened: as §1

## O=C1c2cc3c(cc2OCN1CCc1cccc([N+](=O)[O-])c1)C(=O)N1CCCC1O3 (stereo not given)
[1]
  CD: 0.015 µM
[2]
  Activity: 8%
[3]
  Ki: 3.6 µM

## [N-]=[N+]=NCCN1COc2cc3c(cc2C1=O)OC1CCCN1C3=O (stereo not given)
[1]
  CD: 0.08 µM
[2]
  Activity: 16%
[3]
  Ki: 5.9 µM

## COCCN1COc2cc3c(cc2C1=O)OC1CCCN1C3=O (stereo not given)
[1]
  CD: 1.2 µM
[4]
  Activity: 14%
[3]
  Ki: 41 µM

## CSCCN1COc2cc3c(cc2C1=O)OC1CCCN1C3=O (stereo not given)
[1]
  CD: 0.29 µM
[2]
  Activity: 12%
[3]
  Ki: 17 µM

## NC(=S)c1cccc(CCN2COc3cc4c(cc3C2=O)OC2CCCN2C4=O)c1 (stereo not given)
[1]
  CD: 0.4 µM
[4]
  Activity: 5%

## N#Cc1cccc(CCN2COc3cc4c(cc3C2=O)OC2CCCN2C4=O)c1 (stereo not given)
[1]
  CD: 0.027 µM
[2]
  Activity: 16%
[3]
  Ki: 3 µM

## O=C1c2cc3c(cc2OCN1CCc1cccc(OC(F)(F)F)c1)C(=O)N1CCCC1O3 (stereo not given)
[1]
  CD: 3 µM
[3]
  Ki: 13 µM

## N#CSCCN1COc2cc3c(cc2C1=O)OC1CCCN1C3=O (stereo not given)
[1]
  CD: 0.06 µM
[2]
  Activity: 7%
[3]
  Ki: 1 µM

## COc1cccc(CCN2COc3cc4c(cc3C2=O)OC2CCCN2C4=O)c1 (stereo not given)
[1]
  CD: 14 µM
[3]
  Ki: 69 µM

## C[C@H]1CN2C(=O)c3cc4c(cc3O[C@@H]2O1)OCO4
[1]
  CD: 2 µM

## CCN1COc2cc3c(cc2C1=O)OC1CCCN1C3=O (stereo not given)
[1]
  CD: 0.2 µM
[4]
  Activity: 17%
[3]
  Ki: 20 µM

## O=C1c2cc3c(cc2OCN1CCn1cncn1)C(=O)N1CCCC1O3 (stereo not given)
[1]
  CD: 0.063 µM
[2]
  Activity: 31%
[3]
  Ki: 2.1 µM

## O=C1c2cc3c(cc2OCN1CCc1cccnc1)C(=O)N1CCCC1O3 (stereo not given)
[1]
  CD: 0.2 µM
[2]
  Activity: 15%
[3]
  Ki: 6.6 µM

## N#Cc1ccnn1CCN1COc2cc3c(cc2C1=O)OC1CCCN1C3=O (stereo not given)
[1]
  CD: 0.045 µM
[2]
  Activity: 16%
[3]
  Ki: 22 µM

## N#Cc1ccn(CCN2COc3cc4c(cc3C2=O)OC2CCCN2C4=O)n1 (stereo not given)
[1]
  CD: 0.1 µM
[2]
  Activity: 10%
[3]
  Ki: 18 µM

## O=C1c2cc3c(cc2OCN1CCCc1ccccc1)C(=O)N1CCCC1O3 (stereo not given)
[1]
  CD: 3.6 µM

## O=C1c2cc3c(cc2OCN1CCn1nccn1)C(=O)N1CCCC1O3 (stereo not given)
[1]
  CD: 0.8 µM
[2]
  Activity: 7%
[3]
  Ki: 62 µM

## O=C1c2cc3c(cc2OCN1CCn1ccnc1)C(=O)N1CCCC1O3 (stereo not given)
[1]
  CD: 0.05 µM
[4]
  Activity: 38%
[3]
  Ki: 6.6 µM

## O=C1c2cc3c(cc2OCN1CCc1c[nH]cn1)C(=O)N1CCCC1O3 (stereo not given)
[1]
  CD: 5.1 µM
[3]
  Ki: 225 µM

## O=C1c2cc3c(cc2OCN1CCc1ccccc1)C(=O)N1CCCC1O3 (stereo not given)
[1]
  CD: 0.25 µM
[2]
  Activity: 3%
[5]
  Activity: 19%
[3]
  Ki: 7.9 µM

## O=C1c2cc3c(cc2OCN1CCc1cc(F)cc(F)c1)C(=O)N1CCCC1O3 (stereo not given)
[1]
  CD: 0.005 µM
[2]
  Activity: 16%
[3]
  Ki: 0.3 µM
[6]
  Ratio: 460

## O=C1c2cc3c(cc2OCN1CCn1cc(Br)cn1)C(=O)N1CCCC1O3 (stereo not given)
[1]
  CD: 0.02 µM
[2]
  Activity: 32%
[3]
  Ki: 2.5 µM

## O=C1c2cc3c(cc2OCN1CCc1cccc(Cl)c1)C(=O)N1CCCC1O3 (stereo not given)
[1]
  CD: 0.02 µM
[5]
  Activity: 7%
[3]
  Ki: 1.8 µM

## NC(=O)CCN1COc2cc3c(cc2C1=O)OC1CCCN1C3=O (stereo not given)
[1]
  CD: 1.1 µM
[5]
  Activity: 6%
[3]
  Ki: 51 µM

## CN(CCCN1COc2cc3c(cc2C1=O)OC1CCCN1C3=O)S(C)(=O)=O (stereo not given)
[1]
  CD: 0.33 µM
[4]
  Activity: 9%
[3]
  Ki: 34 µM

## NC(=O)c1cccc(CCN2COc3cc4c(cc3C2=O)OC2CCCN2C4=O)c1 (stereo not given)
[1]
  CD: 5 µM
[3]
  Ki: 620 µM

## O=C1c2cc3c(cc2OCN1Cc1ccccc1)C(=O)N1CCCC1O3 (stereo not given)
[1]
  CD: 6 µM

## O=C1c2cc3c(cc2OCN1c1ccccc1)C(=O)N1CCCC1O3 (stereo not given)
[1]
  CD: inactive

## O=C1c2cc3c(cc2OCN1CCn1cnc([N+](=O)[O-])c1)C(=O)N1CCCC1O3 (stereo not given)
[1]
  CD: 0.0007 µM
[7]
  Activity: 19%
[3]
  Ki: 0.06 µM
[6]
  Ratio: 3000

## N#Cc1cnn(CCN2COc3cc4c(cc3C2=O)OC2CCCN2C4=O)c1 (stereo not given)
[1]
  CD: 0.04 µM
[2]
  Activity: 29%
[3]
  Ki: 1 µM
